Screening results deposited in PubChem BioAssay by Sanford-Burnham Center for Chemical Genomics.
Compounds with a hit are over-represented: about 2.9% of the library has one in this group of screens.
SENP8 block-1 = inhibitors of human SENP8 protease; AID 2540; purified SENP8, Z-RLRGG-aminoluciferin cleavage, luminescence; inhibition, % at 10 µM; 330,000 compounds, 1.2% hits; in the data active means inhibition above about 50%
SENP8 block-2 = blocks human SENP8 cleavage of Nedd8 substrate; recombinant SENP8, Nedd8 substrate fluorescence; inhibition, % at 20 µM; 360,000 compounds, 0.64% hits; AID 602440; in the data active means inhibition mostly above about 40%, no sharp cut-off; inactive means mostly below about 27%
SENP1 FRET inh = blocks the human SENP1 SUMO protease catalytic domain; Q9P0U3; recombinant SENP1 catalytic domain, CyPet-SUMO1-YPet FRET cleavage; inhibition, % at 10 µM; 360,000 compounds, 0.21% hits; AID 624204;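 active means inhibition at least 30% at 10 µM, raw YFP signal under a set limit, fluorescence ratio 0.5 to 1.5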
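Test system: recombinant human SENP1 catalytic domain, His6-tagged / Medium: pH 8 Tris buffer with EDTA, NaCl, BME, BSA, NP40, catalase / Also added: SUMO1 FRET substrate flanked by Cypet and Ypet, 25 nM / Times: 50 min reaction at room temperature / Signal: FRET, CFP and YFP emission / Control set: no-enzyme low control and enzyme-plus-DMSO high control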
SENP6 inh = inhibitors of human SENP6 protease. 330,000 compounds, 1.8% hits. Recombinant SENP6 catalytic domain, aminoluciferin luminescence. AID 2599. Q9GZR1. inhibition, % at 10 µM;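 active means inhibition above about 50% at the single tested dose, limit read from the data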
Apaf-1 inh = human Apaf-1 inhibition; reconstituted apoptosome caspase-3 activity, DEVD-Rh110 fluorescence; inhibition, % at 20 µM; O14727; 330,000 compounds, 0.71% hits; AID 489030; active means inhibition of at least 40% at 20 µM
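Material: reconstituted apoptosome with Apaf-1, cytochrome c, caspase-9, procaspase-3, dATP / Buffer or medium: pH 7.5 Hepes buffer with CHAPS, BSA, DTT / Also added: cytochrome c with DEVD-Rh110 / Schedule: compound with Apaf-1, dATP, procaspase-3 30 min, then 50 min reaction, room temperature / Technique: rhodamine 110 fluorescence at Ex 480/Em 540 nm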
SENP7 inh = SENP7 protease inhibition; Q9BQF6; recombinant SENP7, Z-RLRGG-aminoluciferin luminescence, 40 min; inhibition, % at 5 µM; 330,000 compounds, 1.5% hits; AID 434973;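 active means inhibition above about 50% at the single test dose, limit read from the data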
SENP8 confirm = confirmation of human SENP8 protease inhibitors | shares compounds with SENP7 inh | AID 488912 | inhibition, % at 12.5 µM | 6,200 compounds, 40% hits | Recombinant SENP8, Z-RLRGG-aminoluciferin luminescence, 60 min;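 active means mean inhibition across replicates above about 50%, limit read from the data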
SENP6 confirm = confirmation of human SENP6 protease inhibitors; 6,200 compounds, 58% hits; recombinant SENP6, Z-RLRGG-aminoluciferin luminescence; inhibition, % at 12.5 µM; shares compounds with SENP7 inh
SENP7 conf = confirmation of human SENP7 protease inhibitors. shares compounds with SENP7 inh. inhibition, % at 12.5 µM. recombinant SENP7, Z-RLRGG-aminoluciferin luminescence, 40 min. 6,200 compounds, 69% hits
Casp3 SENP sel = inhibits human caspase-3 in SENP selectivity test | shares compounds with SENP7 inh | purified caspase-3, Z-DEVD-aminoluciferin luminescence, 60 min | inhibition, % at 12.5 µM | 6,200 compounds, 60% hits | AID 488918;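 active means mean inhibition above about 50%, limit read from the data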
Luc interf = luminescence interference (SENP counter-screen); shares compounds with SENP7 inh; Pre-incubated SENP8/Z-RLRGG-aminoluciferin, luciferase luminescence interference; inhibition, % at 12.5 µM; 6,200 compounds, 39% hits; AID 488919;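 active means mean inhibition above about 50% when retested at one dose, limit read from the data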
Numbers stand for hits; i = inactive; nt = not tested or not shown.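 How the source made its calls, unless noted: active means mean inhibition above about 50% in the one-dose retest (limit read from the data); inactive means the rest.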

SMILES | SENP8 block-1 | SENP8 block-2 | SENP1 FRET inh | SENP6 inh | Apaf-1 inh | SENP7 inh | SENP8 confirm | SENP6 confirm | SENP7 conf | Casp3 SENP sel | Luc interf
COc1ccc(-c2cc(=Nc3cccc(C(=O)O)c3)c3cc(C)ccc3o2)cc1 | 64 | i | i | i | i | 82 | i | 53 | 68 | 51 | 65
CNC(=O)Oc1ccc(-c2cn3cc(Cl)ccc3n2)cc1 | 64 | i | i | 78 | i | 67 | i | i | 75 | 72 | i
Cn1cccc1C1CCCN1CC(=O)Nc1ccc(C#N)c(Cl)c1 (configuration not stated) | i | i | i | i | i | i | nt | nt | nt | nt | nt
COc1ccc(CCNC(=O)c2c(N)n(CCN3CCOCC3)c3nc4ccccc4nc23)cc1 | i | i | i | i | i | i | nt | nt | nt | nt | nt
CN1C(C(=O)N2CCC3(CC2)OCCO3)=CC(c2ccc(F)cc2)=NS1(=O)=O | i | i | i | i | i | i | nt | nt | nt | nt | nt
O=S(=O)(c1ccccc1)N1Cc2ccccc2-n2nncc2C1 | nt | i | i | nt | nt | nt | nt | nt | nt | nt | nt
COC(=O)C1=C(c2ccc(C(C)=O)cc2)C[C@@H]2CC[C@H]1N2C(=O)NC(C)C | i | i | i | i | i | i | nt | nt | nt | nt | nt
OCC[n+]1c2ccccc2nc2ccc(N3CCOCC3)cc21 | i | i | i | 52 | i | i | i | 68 | i | i | i
O=c1[nH]c(=S)[nH]c(O)c1N=Nc1ccc(OC(F)F)cc1 | 92 | i | i | 94 | i | 93 | 91 | 92 | 88 | 96 | i
BrCC1C[n+]2c(SCc3ccccc3)nc3sc4c(c3c2O1)CCCC4 (configuration not stated) | i | i | i | i | i | i | nt | nt | nt | nt | nt
CCOC(=O)C1(CCc2ccccc2)CCN(Cc2ccc3c(c2)OCCO3)CC1 | i | i | i | 70 | i | i | i | i | i | i | i
COc1ccc(-c2cc(=NCCCCCC(=O)O)c3cc(C)ccc3o2)cc1 | nt | i | i | nt | nt | nt | nt | nt | nt | nt | nt
CCC1CN1P(=O)(N1CCCC1)N1CC1CC (configuration not stated) | nt | i | i | nt | nt | nt | nt | nt | nt | nt | nt
Cc1ccc(S(=O)(=O)CC(=O)c2cc(C)c(OC(=O)N(C)C)c(C)c2)cc1 | i | i | i | i | i | i | nt | nt | nt | nt | nt
CCCCCSc1cc(OC)c(CCN(C)C)cc1OC | i | i | i | 53 | i | i | i | i | i | i | i
COc1ccc(CCN)cc1OC | i | i | i | i | i | i | nt | nt | nt | nt | nt
O=C(CCc1ccccc1)N1Cc2cc(N3CCOCC3)ccc2-n2nncc2C1 | nt | i | i | nt | nt | nt | nt | nt | nt | nt | nt
Cc1ccc(C(O)(C(=O)OC(C)C)C(O)c2ccccc2)cc1 (configuration not stated) | nt | i | i | nt | nt | nt | nt | nt | nt | nt | nt
Nc1ccc2ccc3cccc[n+]3c2c1 | i | i | i | i | i | i | nt | nt | nt | nt | nt
Nc1c2c(nc3sc4c(c13)CCCCC4)CCCC2 | i | i | i | 54 | i | i | i | i | 67 | i | i
CCCCOC(=O)c1ccc(NC(=O)c2c(O)[nH]c(=O)[nH]c2=O)cc1 | i | i | i | i | i | i | nt | nt | nt | nt | nt
Cc1ccc(OC(=O)N(C)C[C@@H]2OCc3cnnn3CCCC(=O)N([C@@H](C)CO)C[C@@H]2C)cc1 | nt | i | i | nt | nt | nt | nt | nt | nt | nt | nt
CN(C)C(=O)Oc1ccc(OCc2nc3ccccc3[nH]2)cc1 | i | i | i | 91 | i | 95 | 94 | 94 | 100 | 96 | 93
CCOC(=O)[C@]12Cc3cc4ccccc4cc3[C@H]1N(Cc1ccccc1)C(=O)c1cc(OC)ccc12 | nt | i | i | nt | nt | nt | nt | nt | nt | nt | nt
CCC(C)NC(=O)c1c(N)n(Cc2ccc3c(c2)OCO3)c2nc3ccccc3nc12 (configuration not stated) | 92 | i | i | 90 | 96 | 68 | i | i | i | i | i
SMILES | SENP8 block-1 | SENP8 block-2 | SENP1 FRET inh | SENP6 inh | Apaf-1 inh | SENP7 inh | SENP8 confirm | SENP6 confirm | SENP7 conf | Casp3 SENP sel | Luc interf
COc1ccc(OC)c(N2C(=O)NC(=O)/C(=C\c3ccc([N+](=O)[O-])s3)C2=O)c1 | i | 48 | i | 51 | i | i | i | i | i | i | i
Cc1cc(C(=O)CS(=O)(=O)c2ccccc2)cc(C)c1OC(=O)N(C)C | i | i | i | 54 | i | i | i | i | 78 | 79 | i
CCOC(=O)c1cccc(NC(=O)c2c(O)[nH]c(=O)[nH]c2=O)c1 | i | i | i | 58 | i | 51 | i | i | 81 | 73 | i
Cn1c(O)c(C=Nc2ccc(Br)cc2)c(=O)n(C)c1=O | 50 | i | i | 59 | i | i | i | i | i | i | i
COc1ccc(N2CCN(C(CNC(=O)Oc3ccccc3)c3cccnc3)CC2)cc1 (configuration not stated) | i | i | i | i | i | 71 | i | i | i | i | i
Cc1cc(C(=O)N=Nc2c(O)n(C)c3ccccc23)c(C)o1 | 79 | i | i | 91 | i | 90 | 54 | 56 | i | i | i
Nc1ccccc1C(=O)OCCOc1ccccc1 | 86 | i | i | 90 | i | 95 | 92 | 92 | 99 | 81 | 90
CC(C)(C)n1cc(C(=O)c2ccc3ccccc3c2O)cn1 | 57 | i | i | i | i | 68 | i | i | i | i | i
Oc1cc(O)cc(/C=C/c2ccc(O)cc2O)c1 | i | i | i | 70 | i | i | 62 | 62 | 87 | 59 | 77
CC(C)CCNC(=O)c1c(N)n(CC2CCCO2)c2nc3ccccc3nc12 (configuration not stated) | 79 | i | i | 82 | 91 | 74 | i | i | i | i | i
Cc1ccc(OP2(=O)Nc3cc(C)c(C)cc3S2)cc1 (configuration not stated) | nt | i | i | nt | nt | nt | nt | nt | nt | nt | nt
CCC(C)OC(=O)c1c(N)n(Cc2cccs2)c2nc3ccccc3nc12 (configuration not stated) | i | i | i | i | i | i | nt | nt | nt | nt | nt
COc1cc2c3cc1Oc1c(OC)c(OC)cc4c1[C@H](Cc1ccc(cc1)Oc1cc(ccc1O)C[C@H]3N(C)CC2)N(C)CC4 | i | i | i | i | i | i | nt | nt | nt | nt | nt
